According to ChEMBL document CHEMBL4196108, “5-Aroylindoles Act as Selective Histone Deacetylase 6 Inhibitors Ameliorating Alzheimer's Disease Phenotypes” (J Med Chem, 2018):
Active and inactive are the calls of the source. No cut-off for these calls is given here.

How the values were obtained:
[1] = Plasma concentration in Sprague-Dawley rat at 50 mg/kg, po after 3 hrs by HPLC-MS/MS analysis; assay type: ADME, organism-based
Mus musculus [2] = assay: In vivo inhibition of HDAC6 in scopolamine-treated 3xTg-AD transgenic mouse brain hippocampal CA1 region assessed as increase in acetyl-alpha-tubulin level at 50 mg/kg, po administered daily for 3 months by immunohistochemical analysis; assay type: functional, organism-based
How it was run: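 Female 3xTg-AD mice, standard diet to 6 months of age, then 50 mg/kg orally once daily for three months; memantine 30 mg/kg in water as comparator. Brains removed and hippocampal CA1 sections immunostained for acetyl-α-tubulin and phospho-tau Ser396 and Ser404. Mean ± STD; one-way ANOVA.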

Mus musculus [3] = assay: In vivo inhibition of HDAC6 in 3xTg-AD transgenic mouse brain hippocampal CA1 region assessed as downregulation of […] expression of beta-amyloid at 50 mg/kg, po administered daily for 3 months by Western blot analysis; assay type: functional, organism-based
Mus musculus [4] = assay: Toxicity in Balb/c mouse assessed as increase in body weight at 100 to 1000 mg/kg/day, ip administered for 6 days followed by 1 week recovery; assay type: organism-based; details: in vivo
How it was run: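 Male Balb/c mice given 100, 500 or 1000 mg/kg/day i.p. for 6 days, then 1 week recovery; six vehicle-injected mice as controls. Body weight and survival recorded daily.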

Rattus norvegicus = assay: In vivo inhibition of HDAC6 in Wistar rat brain hippocampal CA1 region assessed as downregulation of scopolamine-mediated increase in Tau phosphorylation at Ser396/Ser404 residues by immunohistochemical analysis; assay type: functional, organism-based
How it was run: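 Male Wistar rats, 7 weeks old, dosed orally at 25 mg/kg in 1% carboxymethyl cellulose/0.5% Tween 80 once daily. Scopolamine 1 mg/kg i.p. 90 min before test trial (controls excluded). Morris water maze (hidden platform escape latency), elevated plus maze (started at open-arm end, time to closed arm), then CA1 phospho-tau Ser396/Ser404 immunohistochemistry.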

## COc1ccc(C(=O)c2ccc3c(ccn3Cc3ccc(C(=O)NO)cc3)c2)cc1
[1]
  concentration at 3 h: 7.3 ng/mL
Mus musculus [2]
  inhibition: Active
Mus musculus [3]
  inhibition: Active
Mus musculus [4]
  Activity: Non-Toxic
Rattus norvegicus
  inhibition: Active
